PAD4 inh – human PAD4 inhibitors, primary screen, biochemical, fluorescence polarization, 1536-well format. Protein-arginine deiminase type-4 (Homo sapiens), Q9UM07. recombinant PAD4, RCA probe fluorescence polarization. inhibition, % at 6.36 µM. 330,000 tested, 0.41% active;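 active = percent inhibition above a cutoff equal to the mean of all tested compounds plus 3 SD, cut at about 15% in these data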
Target sequence (Q9UM07 whole entry, looked up): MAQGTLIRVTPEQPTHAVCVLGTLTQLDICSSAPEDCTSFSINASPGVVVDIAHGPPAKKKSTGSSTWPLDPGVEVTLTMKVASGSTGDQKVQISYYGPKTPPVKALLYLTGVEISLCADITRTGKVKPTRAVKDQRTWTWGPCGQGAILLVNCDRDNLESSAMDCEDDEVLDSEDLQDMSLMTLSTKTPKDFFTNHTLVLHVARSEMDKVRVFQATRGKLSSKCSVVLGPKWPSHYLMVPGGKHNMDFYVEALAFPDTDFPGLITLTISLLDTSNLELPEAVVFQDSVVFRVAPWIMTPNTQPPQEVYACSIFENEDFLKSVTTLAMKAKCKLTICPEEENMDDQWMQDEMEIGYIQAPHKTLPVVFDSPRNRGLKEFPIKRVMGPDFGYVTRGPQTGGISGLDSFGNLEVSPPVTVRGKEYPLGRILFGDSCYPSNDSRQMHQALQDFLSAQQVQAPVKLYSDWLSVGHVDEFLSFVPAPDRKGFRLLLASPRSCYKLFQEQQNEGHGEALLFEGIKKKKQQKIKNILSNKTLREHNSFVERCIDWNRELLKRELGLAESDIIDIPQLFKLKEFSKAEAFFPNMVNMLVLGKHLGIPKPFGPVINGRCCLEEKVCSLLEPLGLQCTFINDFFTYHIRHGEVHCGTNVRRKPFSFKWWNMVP
TDP2 absorb – human TDP2 enzyme inhibitors, primary screen, biochemical, epi absorbance, recombinant enzyme | AID 720702, 2013 | 370,000 tested, 0.34% active | Tyrosyl-DNA phosphodiesterase 2 (Homo sapiens), O95551 | T5PNP hydrolysis, p-nitrophenol absorbance 415 nm | inhibition, % at 12.8 µM;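 active = inhibition above the mean of all tested compounds plus 3 SD, set per campaign, cut at about 25% in these data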
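Assay system: Recombinant human TDP2 | Quantity: 120 nM TDP2 per well | Incubation: 2 h at 37 °C | Signal: Epi absorbance | Evaluation: Percent inhibition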
GSTO1 counter – inhibitors of recombinant GSTO1, primary screen, counter-screen for RBBP9 inhibitor project, biochemical, fluorescence polarization | Glutathione S-transferase omega-1 (Homo sapiens), P78417 | activity-based probe fluorescence polarization | inhibition, % at 5.96 µM | 300,000 tested, 1.1% active;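 active = inhibition above the campaign mean inhibition plus 3 SD, cut at about 35% in these data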
UBC9 SUMO inh – inhibitors of in vitro SUMOylation cascade, primary screen, biochemical, HTRF, uHTS. SUMO-conjugating enzyme UBC9 (Homo sapiens), P63279. inhibition, % at 35 µM. 290,000 tested, 0.36% active. HTRF SUMOylation assay, SAE1/SAE2 + UBC9; in the data active = inhibition above about 50%, passing the limit was not always enough; inconclusive = no clear call, values can overlap the other calls
Target sequence (P63279 whole entry, looked up): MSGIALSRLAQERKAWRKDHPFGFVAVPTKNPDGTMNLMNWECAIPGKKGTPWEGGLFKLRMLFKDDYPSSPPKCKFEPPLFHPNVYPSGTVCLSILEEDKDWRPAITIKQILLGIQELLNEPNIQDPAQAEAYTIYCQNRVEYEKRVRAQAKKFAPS
JMJD2C inh – inhibitors of GASC-1 histone demethylase, primary screen, biochemical, fluorescence, DELFIA europium. GST-JMJD2C(1-420) H3K9me3 demethylation. Lysine-specific demethylase 4C (Homo sapiens), Q9H3R0. inhibition, % at 2.35 µM. 330,000 tested, 0.069% active;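 active = more than half of a compound's replicate wells show inhibition beyond 50%, single wells judged on their own value; inconclusive = some, but no more than half, of replicates pass 50% inhibition; inactive = no replicate passes 50% inhibition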;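 also: signal counts dimethyl H3K9 product captured on neutravidin plate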
Apaf-1 inh – inhibitors of human Apaf-1 apoptosome, primary screen, biochemical, DEVD-Rh110 fluorescence, uHTS | Apoptotic protease-activating factor 1 (Homo sapiens), O14727 | reconstituted apoptosome caspase-3 activity | inhibition, % at 20 µM | 330,000 tested, 0.71% active | AID 489030, 2010; active = inhibition of at least 40% at 20 µM
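Material: cell-free apoptosome with Apaf-1, procaspase-3 and caspase-9; Buffer or medium: Hepes pH 7.5 with detergent and BSA; Reagent: cytochrome c trigger plus (Z-DEVD)2-Rh110 caspase-3 substrate; Times: compound with Apaf-1, dATP, procaspase-3 30 min, then 50 min reaction, room temperature; Technique: Rh110 fluorescence intensity.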
GSTO1 inh conf – GSTO1 inhibitor hit confirmation, counter-screen for RBBP9 inhibitor project, biochemical, fluorescence polarization, triplicate. shares compounds with GSTO1 counter. 2,400 tested, 54% active. recombinant GSTO1, probe fluorescence polarization. inhibition, % at 5.96 µM;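 active = inhibition above the primary screen's cutoff, its mean inhibition plus 3 SD, cut at about 35% in these data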;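 also: loss of polarization as inhibitors block binding of rhodamine sulfonate ester activity probe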
GSTO1 ABPP inh – inhibitors of purified human GSTO1, late-stage follow-up, biochemical, gel ABPP, SE-Rh probe, percent inhibition; recombinant GSTO1, gel ABPP SE-Rh probe fluorescence; inhibition, % at 1 µM; shares compounds with GSTO1 counter; 130 tested, 30% active;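 active = inhibition of the enzyme GSTO1 above about 75%, limit read from the data; inactive = inhibition below that limit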
Of the large screens only hits and unclear results are named; the others gave an inactive call (follow-up assays come after a bar, where shown). Sampled rows, rich in hits. Any-hit rate of the full collection: about 1.6%.

Cc1nn(-c2ccccc2)c2sc(C(=O)NC3CCCCCCC3)cc12	none (no result: PAD4 inh, GSTO1 counter, UBC9 SUMO inh, JMJD2C inh, Apaf-1 inh)
NC(=O)C1CCN(c2ccc3c(c2)S(=O)(=O)c2ccccc2C3=O)CC1	none (no result: UBC9 SUMO inh)
C=CCN1[C@@H](C)COc2cc(N3CCSCC3)ccc2S1(=O)=O	none (no result: PAD4 inh, GSTO1 counter, UBC9 SUMO inh, JMJD2C inh, Apaf-1 inh)
CCNc1nnc(-c2ccccc2OC)s1	none
CCOC(=O)C1CCN(C(=O)Nc2ccc3c(c2)nc(C)n3C)CC1	none
Cc1cccc(Nc2nc(N)nc(CN3CCC(C(N)=O)CC3)n2)c1C	none
CCCN1CCC(=O)N([C@H](CSc2ccc(Br)cc2)c2ccccc2)CC1	GSTO1 counter 52.6 | GSTO1 inh conf inactive
CCCC(=O)NCc1ccc2c(c1)cc(C)n2C	none
CNC(=O)[C@@H]1CC=C[C@@H]2CCN(c3ccccc3)C(=O)[C@@H]21	none (no result: PAD4 inh, GSTO1 counter, UBC9 SUMO inh, JMJD2C inh, Apaf-1 inh)
COC(=O)CCC(=O)OC1(C)C(=O)C2=CN(c3ccccc3)C(c3ccc(OC)cc3)=CC2=C(Br)C1=O (stereo not drawn)	GSTO1 counter 44.6 (no result: UBC9 SUMO inh) | GSTO1 inh conf inactive
CCN(CC)C(=O)c1ccc(N)cc1	GSTO1 counter 43 | GSTO1 inh conf inactive
Clc1ccc(C=NN2CCCCCC2)cc1Cl	none (no result: PAD4 inh, GSTO1 counter, UBC9 SUMO inh, JMJD2C inh, Apaf-1 inh)
COC(=O)CCC(=O)OC1(C)C(=O)C2=CN(CC(C)C)C(c3ccc(OC)cc3)=CC2=C(Br)C1=O (stereo not drawn)	GSTO1 counter 58.6, Apaf-1 inh 52.0 (no result: TDP2 absorb) | GSTO1 inh conf 52.5
Cc1ccc(C2Nc3cccc4cccc(c34)N2)s1	GSTO1 counter 44 | GSTO1 inh conf inactive
NC(=O)c1ccc(-c2c(-c3ccccc3)sc3ccccc23)cc1	none (no result: GSTO1 counter, UBC9 SUMO inh)
COc1ccc(C2CC(=O)N(C)c3ccccc3S2)cc1 (stereo not drawn)	GSTO1 counter 47.2 | GSTO1 inh conf inactive
Cc1ccc(S(=O)(=O)N(CC(=O)N(C)C)c2cccc([N+](=O)[O-])c2)cc1	none
CCOc1ccc(CN(C)C(=O)CCl)cc1	GSTO1 counter 81 | GSTO1 inh conf 98 | GSTO1 ABPP inh inactive
COc1cc(-c2cc(=O)c3c(O)c(OC)c(OC)c(O)c3o2)ccc1O	GSTO1 counter 41 | GSTO1 inh conf inactive
CC(=O)Oc1cc(OC(C)=O)c2c(C)cc(=O)oc2c1	GSTO1 counter 53 | GSTO1 inh conf inactive
COc1ccc(OC)c(C(C(=O)NC2CCCCC2)N(Cc2ccco2)C(=O)c2ccccn2)c1 (stereo not drawn)	none
CCCC1CCC2(CC1)CCC2OC(=S)Nc1ccccc1 (stereo not drawn)	none (no result: PAD4 inh, GSTO1 counter, UBC9 SUMO inh, JMJD2C inh, Apaf-1 inh)
O=c1cc(-c2ccc(O)c(O)c2)oc2cc(O)cc(O)c12	GSTO1 counter 50 | GSTO1 inh conf 47
O=C(CCl)Nc1ccccc1Sc1ccc(Cl)cc1	GSTO1 counter 90.3 | GSTO1 inh conf 93.5
O=[N+]([O-])c1cccc(N(CC2CO2)S(=O)(=O)c2ccccc2)c1 (stereo not drawn)	GSTO1 counter 100.6 | GSTO1 inh conf 98.0 | GSTO1 ABPP inh inactive
Nc1c(C(=O)NCC(O)c2ccccc2)cnn1-c1ccccc1 (stereo not drawn)	none (no result: PAD4 inh, GSTO1 counter, UBC9 SUMO inh, JMJD2C inh, Apaf-1 inh)
O=[N+]([O-])c1ccc(O)c(/C=N/Nc2nn[nH]n2)c1	GSTO1 counter 47.2 | GSTO1 inh conf inactive
Clc1ccccc1C1Nc2cccc3cccc(c23)N1	GSTO1 counter 43 | GSTO1 inh conf inactive
O=S(=O)(c1ccc2ccccc2c1)N(CC1CO1)c1ccccc1 (stereo not drawn)	GSTO1 counter 69.7 | GSTO1 inh conf 92.3 | GSTO1 ABPP inh inactive
COc1ccc(CNC(=O)Nc2cccc(Cl)c2)cc1	none (no result: PAD4 inh, TDP2 absorb, GSTO1 counter)
Cc1oc2c(O)c(O)ccc2c(=O)c1-c1cnn(-c2ccccc2)c1	GSTO1 counter 59 | GSTO1 inh conf inactive
Cc1ccc(N(CC2CO2)S(=O)(=O)c2ccc([N+](=O)[O-])cc2)cc1 (stereo not drawn)	GSTO1 counter 87.7 | GSTO1 inh conf 84.8 | GSTO1 ABPP inh inactive
O=C(NC1CCCCC1)C(c1ccccc1F)N(Cc1ccco1)C(=O)c1ccccn1 (stereo not drawn)	GSTO1 counter 38 | GSTO1 inh conf inactive
COc1ccc(C(CCN2CCCC(C)C2)c2c(OC)cc(OC)c3c(C)cc(=O)oc23)cc1 (stereo not drawn)	none
C=CCn1c(SCC(=O)NCc2ccccc2)nnc1C1CCCCC1	none (no result: TDP2 absorb)
Cc1cc(=O)[nH]c(N=N/C(=N/Nc2ccc(O)cc2)c2ccccc2)n1	GSTO1 counter 52 | GSTO1 inh conf inactive
COc1ccc2c(c1)-c1c(ssc1=S)C(C)(C)N2C(=O)CSC1=NCCS1	none
O=c1c(O)c(-c2ccc(O)c(O)c2)oc2cc(O)cc(O)c12	GSTO1 counter 57 | GSTO1 inh conf 66
Cc1cc2cc(CNC(=O)c3ccc(S(=O)(=O)N4CCOCC4)cc3)ccc2n1C	none
Cc1[nH]n(-c2ccccc2)c(=O)c1N=Nc1ccc2c(c1)OCCO2	none

Compound activity as filed in PubChem BioAssay.
